Source: ChEMBL document CHEMBL1144209, “CYP19 (aromatase): exploring the scaffold flexibility for novel selective inhibitors” (Bioorg Med Chem, 2008)

Assays:
[1] = target: T1, CYP17 (steroid 17-alpha-hydroxylase/17,20 lyase) (Homo sapiens, UniProt P05093); test: (§1) Inhibition of human CYP17 expressed in Escherichia coli coexpressing NADPH reductase at 2 uM
T1 sequence (P05093 whole entry): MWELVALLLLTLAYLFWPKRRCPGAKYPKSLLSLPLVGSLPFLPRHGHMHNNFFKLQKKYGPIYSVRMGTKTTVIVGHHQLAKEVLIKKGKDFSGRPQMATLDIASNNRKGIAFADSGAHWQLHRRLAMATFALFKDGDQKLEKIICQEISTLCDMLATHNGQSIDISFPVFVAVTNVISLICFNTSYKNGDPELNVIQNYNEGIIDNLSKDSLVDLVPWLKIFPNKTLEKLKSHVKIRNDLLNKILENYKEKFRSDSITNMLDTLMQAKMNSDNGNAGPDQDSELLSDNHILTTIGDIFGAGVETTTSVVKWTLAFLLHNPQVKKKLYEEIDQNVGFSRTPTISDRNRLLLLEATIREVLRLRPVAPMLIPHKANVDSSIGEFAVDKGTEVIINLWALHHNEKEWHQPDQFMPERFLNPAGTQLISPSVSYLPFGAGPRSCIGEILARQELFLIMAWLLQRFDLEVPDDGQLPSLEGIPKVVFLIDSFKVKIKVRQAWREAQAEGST
Procedure, shortened: (§2)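 Enzyme: 50,000g sediment from homogenized, fractionally centrifuged E. coli coexpressing human CYP17 and NADPH-P450 reductase. Substrate: progesterone, 25 µM. Values are means of at least three experiments, with deviations within 5%.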

Aromatase [2] = target: T2, Aromatase (Homo sapiens, UniProt P11511); test: Inhibition of human aromatase at 36 uM
T2 sequence (P11511 whole entry): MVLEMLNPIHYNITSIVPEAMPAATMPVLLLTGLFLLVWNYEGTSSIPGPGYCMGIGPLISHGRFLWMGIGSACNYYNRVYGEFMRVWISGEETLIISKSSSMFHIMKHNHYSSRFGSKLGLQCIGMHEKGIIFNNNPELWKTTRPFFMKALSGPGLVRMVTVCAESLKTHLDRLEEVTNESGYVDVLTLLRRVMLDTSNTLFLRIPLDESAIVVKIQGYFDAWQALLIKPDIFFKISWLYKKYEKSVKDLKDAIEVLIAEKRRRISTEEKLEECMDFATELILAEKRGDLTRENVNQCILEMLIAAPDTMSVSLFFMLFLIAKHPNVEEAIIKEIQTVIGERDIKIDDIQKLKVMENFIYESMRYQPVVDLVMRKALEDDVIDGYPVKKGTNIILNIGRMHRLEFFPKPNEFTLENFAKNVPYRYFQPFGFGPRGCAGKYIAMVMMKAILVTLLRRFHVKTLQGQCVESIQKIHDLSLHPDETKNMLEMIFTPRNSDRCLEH
Procedure, shortened: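 Aromatase source: microsomal fraction of fresh human term placenta. Substrate: [1β,2β-³H]testosterone, 500 nM. Read-out: tritiated water released on aromatization (³H₂O method). Values are means of at least three experiments, with deviations within 5%.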

Aromatase [3] = target: T2, Aromatase; test: Inhibition of human aromatase
[4] = target: T3, Steroid 17-alpha-hydroxylase/17,20 lyase (Homo sapiens, UniProt P05093); test: as §1; details: 2 µM; procedure, shortened: as §2
T3 sequence (P05093 whole entry): T1 sequence (P05093 whole entry)

Row | Structure (SMILES) | inhibition at 2 µM [1] | inhibition at 36 µM (Aromatase [2]) | IC50 (Aromatase [3]) | Activity [4]
1 | CC(C)(C)c1ccc(CN(Cc2ccc(Cl)cc2Cl)n2cnnc2)cc1 | 4% | 3.3% |  | 
2 | c1ccc(CN(Cc2cccc3ccsc23)n2ccnc2)cc1 | 5.25% |  | 9.96 µM | 
3 | Clc1ccc(CC(Cc2ccc(-c3ccccc3)cc2)n2ccnc2)s1 (stereo unspecified) | 25.7% |  | 1.07 µM | 
4 | Clc1ccc(CN(Cc2ccccc2)n2ccnc2)s1 | 7.3% |  | 1.06 µM | 
5 | Clc1ccc(CN(CC/C=C/c2ccccc2)n2cncn2)c(Cl)c1 | 21.1% |  | 17.1 µM | 
6 | CC(C)(C)c1ccc(CN(CC/C=C/c2ccccc2)n2cncn2)cc1 | 12.4% |  | 5.06 µM | 
7 | CC(C)(C)c1ccc(CN(Cc2cccc3ccccc23)n2ccnc2)cc1 | 13% |  | 4.59 µM | 
8 | Clc1ccc(CN(Cc2cccc3ccccc23)n2ccnc2)c(Cl)c1 | 11.3% |  | 4 µM | 
9 | Clc1ccc(CC(Cc2ccc(-c3ccccc3)cc2)n2ccnc2)c(Cl)c1 (stereo unspecified) | 18.2% |  | 1.24 µM | 
10 | Fc1ccc(CC(Cc2ccc(-c3ccccc3)cc2)n2ccnc2)c(F)c1 (stereo unspecified) | 17.7% |  | 0.26 µM | 
11 | C(=C\c1ccccc1)/CCN(Cc1cccc2ccccc12)n1cnnc1 | 6.1% | 14.8% |  | 
12 | C(=C\c1ccccc1)/CCN(Cc1ccc(-c2ccccc2)cc1)n1cnnc1 | 16.1% | 5.9% |  | 
13 | Clc1ccc(CN(Cc2cccc3ccccc23)n2cncn2)c(Cl)c1 |  | 24.9% |  | Not Active
14 | C(=C\c1ccccc1)/CCN(Cc1ccc(-c2ccccc2)cc1)n1cncn1 | 12.4% | 31.4% |  | 
15 | Clc1ccc(CN(Cc2ccc(-c3ccccc3)cc2)n2cnnc2)c(Cl)c1 | 13.1% |  |  | 
16 | C(=C\c1ccccc1)/CCN(Cc1cccc2ccccc12)n1cncn1 | 15.5% |  | 13 µM | 
17 | CC(C)(C)c1ccc(CN(Cc2cccc3ccccc23)n2cnnc2)cc1 | 22.4% |  |  | 
18 | Clc1ccc(CN(CC/C=C/c2ccccc2)n2cnnc2)c(Cl)c1 |  | 10.6% |  | Not Active
19 | CC(C)(C)c1ccc(CN(CC/C=C/c2ccccc2)n2cnnc2)cc1 | 19.9% | 38.3% |  | 
20 | CC(C)(C)c1ccc(CN(Cc2ccc(Cl)cc2Cl)n2ccnc2)cc1 | 43.3% |  | 1.52 µM | 
21 | CC(C)(C)c1ccc(CN(Cc2ccc(Cl)cc2Cl)n2cncn2)cc1 | 3.33% | 36% |  | 
22 | Clc1ccc(CN(Cc2cccc3ccsc23)n2ccnc2)c(Cl)c1 | 4.07% |  | 2.49 µM | 
23 | Clc1ccc(CN(Cc2ccc(Cl)s2)n2ccnc2)c(Cl)c1 | 56.2% |  | 0.32 µM | 
24 | CC(C)(C)c1ccc(CN(Cc2cccs2)n2cncn2)cc1 |  |  | 9.23 µM | Not Active
25 | Clc1ccc(CC(Cc2ccccc2)n2ccnc2)s1 (stereo unspecified) | 7.97% |  | 0.87 µM | 
26 | CC(C)(C)c1ccc(CN(Cc2cccc3ccccc23)n2cncn2)cc1 | 3.13% | 14.6% |  | 
27 | Clc1ccc(CN(Cc2cccc3ccccc23)n2cnnc2)c(Cl)c1 | 4.43% | 8.8% |  | 
28 | CC(C)(C)c1ccc(CN(Cc2cccs2)n2cnnc2)cc1 |  | 30.7% |  | Not Active
29 | CC(C)(C)c1ccc(CN(Cc2cccs2)n2ccnc2)cc1 | 10.7% |  | 0.58 µM | 
30 | Clc1ccc(CN(Cc2ccc(-c3ccccc3)cc2)n2cncn2)c(Cl)c1 | 9.2% | 27.6% |  | 

The remaining lines, values ahead:

Row | inhibition at 2 µM [1] | inhibition at 36 µM (Aromatase [2]) | IC50 (Aromatase [3]) | Activity [4] | Structure (SMILES)
31 | 23.6% |  | 1.04 µM |  | Clc1ccc(CN(Cc2ccc(-c3ccccc3)cc2)n2ccnc2)s1
32 | 6.03% | 19.8% |  |  | CC(C)(C)c1ccc(CN(Cc2ccc(-c3ccccc3)cc2)n2cncn2)cc1
33 | 25% |  | 1.04 µM |  | Cc1ccccc1CC(Cc1ccc(-c2ccccc2)cc1)n1ccnc1 (stereo unspecified)
34 | 22.6% |  | 1.09 µM |  | Clc1ccccc1CC(Cc1ccc(-c2ccccc2)cc1)n1ccnc1 (stereo unspecified)
35 |  |  | 1.37 µM | Not Active | Fc1ccccc1CC(Cc1ccc(-c2ccccc2)cc1)n1ccnc1 (stereo unspecified)
36 |  |  | 0.46 µM | Not Active | Fc1ccccc1CN(Cc1ccc(-c2ccccc2)cc1)n1ccnc1
37 | 29.1% |  | 2.2 µM |  | Cc1ccc(CN(Cc2ccc(-c3ccccc3)cc2)n2ccnc2)cc1
38 | 25.8% |  | 3.65 µM |  | Clc1ccc(CN(Cc2ccc(-c3ccccc3)cc2)n2ccnc2)c(Cl)c1
39 | 15.9% | 8.8% |  |  | CC(C)(C)c1ccc(CN(Cc2ccc(-c3ccccc3)cc2)n2cnnc2)cc1
40 | 38.8% |  | 1.68 µM |  | COc1ccc(CC(Cc2ccc(-c3ccccc3)cc2)n2ccnc2)cc1 (stereo unspecified)
41 |  |  | 1.2 µM | Not Active | c1ccc(CN(Cc2ccc(-c3ccccc3)cc2)n2ccnc2)cc1
42 | 20.6% |  | 2.96 µM |  | Cc1ccccc1CN(Cc1ccc(-c2ccccc2)cc1)n1ccnc1
43 | 13.6% |  | 1.18 µM |  | Clc1ccc(CN(Cc2ccc(-c3ccccc3)cc2)n2ccnc2)cc1
44 |  |  | 1 µM | Not Active | CC(C)(C)c1ccc(CC(Cc2ccc(-c3ccccc3)cc2)n2ccnc2)cc1 (stereo unspecified)
45 | 13.9% |  | 0.19 µM |  | Fc1ccc(CN(Cc2ccc(-c3ccccc3)cc2)n2ccnc2)cc1
46 | 42.9% |  | 1.51 µM |  | COc1ccccc1CN(Cc1ccc(-c2ccccc2)cc1)n1ccnc1
47 | 21.7% |  | 1.53 µM |  | COc1ccc(CN(Cc2ccc(-c3ccccc3)cc2)n2ccnc2)cc1
48 | 17.1% |  | 0.95 µM |  | c1ccc(CC(Cc2ccc(-c3ccccc3)cc2)n2ccnc2)cc1 (stereo unspecified)
49 |  |  | 0.35 µM | Not Active | Fc1ccc(CN(Cc2ccc(-c3ccccc3)cc2)n2ccnc2)c(F)c1
50 |  |  | 2.16 µM | Not Active | CC(C)(C)c1ccc(CN(Cc2ccc(-c3ccccc3)cc2)n2ccnc2)cc1
51 | 29.4% |  | 0.3 µM |  | Clc1ccccc1CN(Cc1ccc(-c2ccccc2)cc1)n1ccnc1
52 | 30.2% |  | 0.51 µM |  | COc1ccccc1CC(Cc1ccc(-c2ccccc2)cc1)n1ccnc1 (stereo unspecified)
53 | 32.8% |  | 1.32 µM |  | Cc1ccc(CC(Cc2ccc(-c3ccccc3)cc2)n2ccnc2)cc1 (stereo unspecified)
54 | 15.8% |  | 0.11 µM |  | Fc1ccc(CC(Cc2ccc(-c3ccccc3)cc2)n2ccnc2)cc1 (stereo unspecified)
